Assay outcomes as filed in PubChem.
TRPC6 act: mouse TRPC6 channel activation. Q61143. hit rate 0.13% among 310,000. B-score at 10 µM. HEK293-TRPC6 membrane potential dye fluorescence; stronger effect = higher value;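 active = B-score of the integrated fluorescence ratio above library mean plus 3 SD, and starting fluorescence ratio within library mean plus 5 SD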;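 also: higher score means more depolarization so channel activation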
Target sequence (Q61143 whole entry, looked up): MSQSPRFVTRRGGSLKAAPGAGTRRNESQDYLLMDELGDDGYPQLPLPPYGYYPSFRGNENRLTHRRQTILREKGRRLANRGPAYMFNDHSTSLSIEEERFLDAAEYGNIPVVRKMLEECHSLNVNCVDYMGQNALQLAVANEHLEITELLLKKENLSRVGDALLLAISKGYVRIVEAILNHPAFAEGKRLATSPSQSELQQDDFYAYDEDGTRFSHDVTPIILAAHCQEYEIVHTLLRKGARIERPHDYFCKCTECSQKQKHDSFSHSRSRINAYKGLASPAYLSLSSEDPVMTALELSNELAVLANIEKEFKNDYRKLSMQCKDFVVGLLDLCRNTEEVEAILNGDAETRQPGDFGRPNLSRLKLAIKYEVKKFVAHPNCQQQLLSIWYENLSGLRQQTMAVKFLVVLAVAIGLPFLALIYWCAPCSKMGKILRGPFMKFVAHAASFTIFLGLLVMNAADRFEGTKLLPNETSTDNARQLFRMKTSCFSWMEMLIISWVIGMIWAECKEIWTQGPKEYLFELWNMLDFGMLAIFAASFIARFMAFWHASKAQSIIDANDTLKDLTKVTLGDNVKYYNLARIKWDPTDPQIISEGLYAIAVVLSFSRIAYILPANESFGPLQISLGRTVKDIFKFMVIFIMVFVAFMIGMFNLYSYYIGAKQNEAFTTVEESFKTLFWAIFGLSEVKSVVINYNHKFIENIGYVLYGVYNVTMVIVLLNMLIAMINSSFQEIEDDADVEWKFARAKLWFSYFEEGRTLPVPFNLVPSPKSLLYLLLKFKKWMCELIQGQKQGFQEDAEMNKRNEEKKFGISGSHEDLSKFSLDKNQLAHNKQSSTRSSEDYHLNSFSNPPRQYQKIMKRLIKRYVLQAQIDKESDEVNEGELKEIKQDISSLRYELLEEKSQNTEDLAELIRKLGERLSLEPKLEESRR
TRPC4 act: activators of mouse TRPC4 channel; hit rate 0.49% among 310,000; B-score at 10 µM; HEK293 TRPC4beta/mu-opioid, Fluo4 calcium fluorescence; stronger effect = higher value;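 active = B-score above 5 SD of library B-scores, and initial fluorescence ratio not above library mean plus 5 SD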;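 also: positive B-score marks a calcium rise read as TRPC4 activation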
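Test system: HEK293 cells stably co-expressing mouse TRPC4beta and mu-opioid receptor | Schedule: Fluo4 dye loading 45 min at room temperature, 110 s recording | Measured by: Kinetic Fluo4 calcium fluorescence, 5 s baseline at 1 Hz | Evaluation: B score of integrated ratio | Controls: Buffer (low) and maximal DAMGO (high)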
TRPC4 inh: blocks the mouse TRPC4 cation channel; AID 2247; Q9QUQ5; HEK293 TRPC4beta/mu-opioid, DAMGO-evoked Fluo4 calcium flux; stronger effect = lower value; hit rate 0.39% among 300,000; B-score at 10 µM;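 active = B-score over 3 SD under the library average, no early fluorescence shift, positive overall ratio signal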
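Material: HEK293 cells with stable TRPC4beta plus mu-opioid receptor expression / Probe or stimulus: DAMGO in two steps, submaximal then maximal / Compound: single concentration per test compound / Technique: kinetic Fluo4 fluorescence imaging of calcium influx / Read-out: per-well B score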
TRPC4 potent: allosteric potentiators of mouse TRPC4 channel; Q9QUQ5; HEK293 TRPC4beta/mu-opioid, DAMGO EC20, Fluo-4 Ca2+ flux; stronger effect = higher value; B-score at 10 µM; hit rate 0.42% among 310,000; AID 2227;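 active = B-score of calcium response area above 5 SD of library B-scores, with initial fluorescence ratio within 5 SD of library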;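 also: B-score of integrated fluorescence ratio over time as area under calcium response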
TRPC6 inhibitor: mouse TRPC6 channel inhibition. Q61143. HEK293-TRPC6, membrane potential dye, ACh-evoked depolarization; stronger effect = lower value. B-score at 10 µM. hit rate 1.1% among 310,000. AID 2553;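 active = B-score under library mean minus 3 SD, initial fluorescence not abnormally high, positive integrated signal ratio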;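 also: B-score derived from integrated fluorescence ratio over the kinetic read; more negative B-score means stronger inhibition of depolarization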
TRPC4 spec 2: second check of whether TRPC6 inhibitors also affect mouse TRPC4. hit rate 42% among 920. HEK293 TRPC4/MOR, membrane potential dye fluorescence; channel activated by saturating DAMGO dose. shares compounds with TRPC6 inhibitor. inhibition, % at 10 µM. AID 2776;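 active = compounds whose fluorescence signal differed from control wells by over 3 SD, either direction, in both duplicate plates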
TRPC4 spec: tests whether TRPC6 inhibitors also affect mouse TRPC4. AID 2777. activity change, negative = inhibition, % at 10 µM. HEK293 TRPC4/mu-opioid, membrane potential fluorescence. shares compounds with TRPC6 inhibitor. hit rate 61% among 920;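 active = rise or fall in signal beyond 3 SD of buffer-only wells in both replicate plates, either sign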;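 also: integrated kinetic ratio of fluorescence range over baseline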
HEK293 MPD ctr 2-1: parental HEK293 nonspecific activity of TRPC6 inhibitors, second screen | AID 2779 | parental HEK293 membrane potential dye fluorescence; maximal acetylcholine challenge after compound addition | hit rate 31% among 920 | signal change vs control, % at 10 µM | shares compounds with TRPC6 inhibitor;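 active = membrane potential signal moving either way by over 3 SD of the maximum-effect control, in both duplicate plates, meaning non-specific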
HEK293 MPD ctr-1: parental HEK293 nonspecific activity of TRPC6 inhibitors; shares compounds with TRPC6 inhibitor; parental HEK293 membrane potential dye fluorescence; membrane potential signal change, % at 10 µM; hit rate 60% among 920; AID 2780;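 active = membrane potential signal shifting up or down by more than 3 SD of buffer-only wells, on both duplicate plates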
HEK293 MPD ctr-2: counter-screen for TRPC6 modulators: effect in parental HEK293 cells; membrane potential signal change, % at 10 µM; hit rate 51% among 2,400; shares compounds with TRPC6 inhibitor; membrane potential dye fluorescence;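 active = membrane potential signal moves up or down beyond 5 SD from buffer-only wells, on both duplicate plates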
HEK293 MPD ctr 2-2: second check of TRPC6 modulator effects in parental HEK293 cells. shares compounds with TRPC6 inhibitor. membrane potential dye fluorescence; after compound, maximal acetylcholine stimulation. inhibition, % at 10 µM. hit rate 14% among 2,400;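 active = membrane potential signal drops by more than 5 SD from the mean control signal, in both duplicate plates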;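 also: plate controls were acetylcholine ECmax control wells for no effect and buffer only wells for full effect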
TRPC4 ctr mod: mouse TRPC4 off-target activity of TRPC6 modulators; shares compounds with TRPC6 inhibitor; HEK293 TRPC4/mu-opioid, membrane potential fluorescence; percent change from control (negative = decrease, positive = increase), % at 10 µM; hit rate 69% among 2,400;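 active = membrane potential signal moved up or down beyond 5 SD of buffer control wells, in both duplicate plates, actives on both sides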;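 also: plate controls were assay buffer wells for no effect and DAMGO maximal-effect wells for full effect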
TRPC4/MOR inh 2: second check of whether TRPC6 modulators also affect mouse TRPC4; shares compounds with TRPC6 inhibitor; HEK293 TRPC4/mu-opioid, membrane potential dye fluorescence; stimulated with maximal-effect DAMGO; inhibition, % at 10 µM; hit rate 55% among 2,400; AID 488928;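 active = drop in membrane potential signal beyond 5 SD of the control wells in both duplicate plates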;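 also: TRPC4 counter screen for TRPC6 hits run under conditions tuned for TRPC6 not TRPC4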
TRPC6 block conf: mouse TRPC6 inhibitor confirmation; shares compounds with TRPC6 inhibitor; HEK293-TRPC6, membrane potential dye, ACh-evoked depolarization; inhibition, % at 10 µM; hit rate 43% among 3,300;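 active = fluorescence ratio falls more than 5 SD below the full-stimulation control mean, in both duplicate runs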;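 also: integrated fluorescence ratio of peak minus minimum over baseline after agonist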
TRPC6 act confirm: mouse TRPC6 activator confirmation | shares compounds with TRPC6 inhibitor | HEK293-TRPC6 membrane potential dye fluorescence, FDSS | activation, % at 10 µM | hit rate 11% among 2,800;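 active = ratio signal rise beyond 5 SD above unstimulated control wells' mean, seen in both duplicate runs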;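 also: plate controls were buffer EC0 wells for no effect and acetylcholine ECmax response for full effect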
* = called active by the depositor; i = inactive; · = no result given. Shown are actives, neighbours in structure and some others; about 2.3% of the full set was active somewhere.

SMILES	TRPC6 act	TRPC4 act	TRPC4 inh	TRPC4 potent	TRPC6 inhibitor	HEK293 MPD ctr-2	HEK293 MPD ctr 2-2	TRPC4 ctr mod	TRPC4/MOR inh 2	TRPC6 block conf	TRPC6 act confirm	others
Cc1c(Cl)cccc1NC(=O)CNc1ccccc1F	i	i	i	i	i	·	·	·	·	·	·
CCOC(=O)[C@@H]1[C@H]2COc3ccccc3[C@H]2N2C(=O)N(c3ccc(Cl)cc3)C(=O)[C@@]12C	i	i	i	i	i	·	·	·	·	·	·
CC(C(=O)Nc1ccc([N+](=O)[O-])cc1)N1CCN(C/C=C/c2ccccc2)CC1 (centres undefined)	i	i	i	i	-6*	i	i	i	54%*	i	i
O=C(c1ccco1)N1CCN(C(=O)c2ccccc2Oc2ccccc2)CC1	i	i	i	i	-8.1*	·	·	·	·	62%*	·	TRPC4 spec 2=i;TRPC4 spec=13%*;HEK293 MPD ctr 2-1=i;HEK293 MPD ctr-1=6.7%*
O=C(NC1CCCCC1)C(c1ccco1)N(C(=O)c1csnn1)c1cccc(Cl)c1 (centres undefined)	i	i	i	i	i	·	·	·	·	·	·
Cc1ccc(C2Cc3cc(O)c(O)cc3CN2)cc1 (centres undefined)	i	i	i	i	i	·	·	·	·	·	·
CCOc1ccc(NC(=O)CC(Cc2cc(C)cc(C)c2)C(=O)O)cc1 (centres undefined)	i	i	i	i	-5.6*	i	i	i	i	i	i
CCCCCCc1ccc(N2C[C@H](CCCCC)[C@@H](CC(=O)NCc3ccccc3)C2=O)cc1	22*	i	i	i	i	344%*	i	77%*	i	i	169%*
COc1ccc(Cl)cc1C(=O)NCC(c1ccco1)N(C)C (centres undefined)	i	i	i	i	i	·	·	·	·	·	·
CN(C)CCCNC(=O)C1(O)c2cc(Br)ccc2NC(=O)N1c1ccc(Cl)cc1 (centres undefined)	i	i	i	i	i	·	·	·	·	·	·
CC12CCC(C(=O)Nc3c(Cl)cccc3Cl)(C(Br)C1=O)C2(C)C (centres undefined)	i	i	i	i	-6.2*	i	i	i	i	i	i
COC(=O)c1ccc(CN2CCN(C3CCCC3)C(CCO)C2)cc1 (centres undefined)	i	i	i	i	-9.5*	·	·	·	·	63%*	·	TRPC4 spec 2=i;TRPC4 spec=2.2%*;HEK293 MPD ctr 2-1=6.0%*;HEK293 MPD ctr-1=4.6%*
Cc1ncoc1C(=O)N1CCCC(N2CCN(c3ccccc3F)CC2)C1 (centres undefined)	i	i	i	i	i	·	·	·	·	·	·
CCCCn1c(N)c(N(CCOC)C(=O)COC(=O)COc2cc(C)c(Cl)cc2C(C)C)c(=O)[nH]c1=O	i	i	i	i	i	·	·	·	·	·	·
O=C(NCC(c1ccco1)N1CCCC1)c1ccccc1Sc1ccc(C(F)(F)F)cc1[N+](=O)[O-] (centres undefined)	i	i	i	i	-6.6*	·	·	·	·	i	i	TRPC4 spec 2=i;TRPC4 spec=3.1%*;HEK293 MPD ctr 2-1=245%*;HEK293 MPD ctr-1=i
O=C(Cn1ncc2c3ccccc3n(Cc3ccccc3)c2c1=O)NCc1ccco1	i	i	i	i	i	·	·	·	·	·	·
CCOC(=O)C1(S(=O)(=O)c2ccc(Cl)cc2)CCN(Cc2ccc(C)cc2)CC1	i	i	i	i	i	·	·	·	·	·	·
Cc1ccc(SC(=O)c2c([N+](=O)[O-])c(C)nn2C)cc1	i	i	i	i	-7.2*	·	·	·	·	76%*	i	TRPC4 spec 2=i;TRPC4 spec=i;HEK293 MPD ctr 2-1=-5.5%*;HEK293 MPD ctr-1=i
O=C(Cc1cccs1)NC1(C(=O)NC2CCCC2)CCCCC1	i	i	i	i	i	·	·	·	·	·	·
COc1cccc(CNC(=O)CCC2CCCN(C(=O)Cc3ccccc3F)C2)c1 (centres undefined)	i	i	i	i	i	·	·	·	·	·	·
Cc1cccc(CNc2ncc(-c3cccc([N+](=O)[O-])c3)n2C)c1	i	i	i	i	-5.9*	-74%*	i	-26%*	57%*	i	i
CCOc1ccc(-n2c(SCC(N)=O)nc3sc4c(c3c2=O)CCN(C)C4)cc1	i	i	i	i	i	·	·	·	·	·	·
COc1ccc(C(CNc2ccc(S(C)(=O)=O)cc2[N+](=O)[O-])N(C)C)cc1OC (centres undefined)	i	i	i	i	i	·	·	·	·	·	·
Cc1ccc(C)c(N2CCN(CCCNC(=O)CCn3c(=O)c4cccn4c4cccnc43)CC2)c1	i	i	i	i	i	·	·	·	·	·	·
CC1CCN(C2=C(NS(=O)(=O)c3ccc(Cl)cc3)C(=O)c3ccccc3C2=O)CC1	i	i	i	i	-6.5*	i	i	-10%*	52%*	i	i
SMILES	TRPC6 act	TRPC4 act	TRPC4 inh	TRPC4 potent	TRPC6 inhibitor	HEK293 MPD ctr-2	HEK293 MPD ctr 2-2	TRPC4 ctr mod	TRPC4/MOR inh 2	TRPC6 block conf	TRPC6 act confirm	others
Cc1ccc(C(=O)c2c3ccc(C(F)(F)F)cc3[n+]([O-])n2CCCN)cc1	i	i	i	i	-8.1*	·	·	·	·	76%*	i	TRPC4 spec 2=50%*;TRPC4 spec=-12%*;HEK293 MPD ctr 2-1=i;HEK293 MPD ctr-1=-158%*
COc1ccccc1N1CCN(C/C=C/c2ccc(N(C)C)cc2)CC1	i	i	i	i	-7.5*	·	·	·	·	i	i	TRPC4 spec 2=68%*;TRPC4 spec=-10%*;HEK293 MPD ctr 2-1=i;HEK293 MPD ctr-1=-247%*
O=C(O)c1ccc(NC(=O)C2(c3ccccc3)CCCC2)cc1	i	i	i	i	i	·	·	·	·	·	·
CCN(CC)CCNC(=S)NC(=O)c1cn(-c2ccccc2)nc1-c1ccc(OC)cc1	i	i	i	i	-5.1*	i	i	i	58%*	i	i
COc1ccc(C(CC(=O)Nc2cc([N+](=O)[O-])ccc2OC)c2ccccc2)cc1 (centres undefined)	i	i	i	i	i	·	·	·	·	·	·
COc1ccc(N2CCN(c3cc(C)c4cccc(C)c4n3)CC2)cc1	i	i	i	i	i	·	·	·	·	·	·
